Activity calls are given as the source filed them. No cut-off for these calls is given here.

Series [1] relates to Leishmania braziliensis. Put plainly: Antileishmanial activity against amastigote form of Leishmania braziliensis MHOM/BR/1975/M2904 infected in J774.2 cells after 72 hrs by haemocytometric analysis. The class given is functional, cell-based, MHOM/BR/75/M2904. The note with it: Leishmania braziliensis, MHOM/BR/75/M2904, J774.2, 72 h. In outline:
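J774.2 macrophages grown in MEM with 2 mM glutamine and 20% inactivated FCS at 37 °C in 5% CO2. Infected with stationary-phase promastigotes at 10:1 for 24 h, then washed free of non-phagocytosed parasites. Compounds at 1, 10, 25, 50 and 100 for 72 h. Amastigotes counted on methanol-fixed, Giemsa-stained preparations and % reduction taken vs untreated. IC50 by linear regression of Kc values; three separate determinations.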

In series [2] the test system is Leishmania braziliensis. Put plainly: Antileishmanial activity against promastigote form of Leishmania braziliensis MHOM/BR/1975/M2904 after 72 hrs by haemocytometric analysis. The class given is functional. The note with it: MHOM/BR/75/M2904, 72 h. In outline:
(§1)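 Promastigotes grown at 28 °C in MTL medium with 10% inactivated FCS. Compounds in DMSO (0.1%), diluted in culture medium to 100, 50, 25, 10 and 1. Cells counted at 72 h in a Neubauer haemocytometric chamber. IC50 (50% inhibition) by linear regression of Kc values.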

Series [3] concerns Leishmania braziliensis. Put plainly: Antileishmanial activity against promastigote form of Leishmania braziliensis MHOM/BR/1975/M2904 assessed as change in succinate metabolite production at IC25 concentration after 96 hrs by H1-NMR analysis. The class given is functional, MHOM/BR/75/M2904. The method, boiled down:
(§2)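 Promastigote cultures, initial 5 × 10^5 cells/mL, given the IC25 of compound; controls left untreated. Incubated 96 h at 28 °C, then centrifuged at 400g for 10 min. Excreted metabolites in the medium identified by 1H NMR spectra and compared with untreated control.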

A short description of series [4]: Ratio of compound selectivity index to glucantime selectivity index for axenic amastigote form of Leishmania infantum MCAN/ES/2001/UCM-10 over mouse J774.2 cells. The method, boiled down: (§3)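 Axenic amastigotes obtained by 3-day promastigote transformation in supplemented M199 + 10% heat-inactivated FCS, pH 5.4, 37 °C. […] Host toxicity: J774.2, 72 h, PI/FDA flow cytometry. SI = macrophage IC50/axenic amastigote IC50; ratio is compound SI over Glucantime SI.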

The subject of the next series is J774.2. As to the kind of experiment: Cytotoxicity against mouse J774.2 cells after 72 hrs by PI-staining based flow cytometric analysis. The class given is cell-based. The note with it: J774.2, 72 h. The method, boiled down: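 J774.2 macrophages (ECACC 91051511, female BALB/c mouse tumour) treated 72 h with 100, 50, 25, 10 and 1 of compound. Propidium iodide then fluorescein diacetate each added for 10 min at 28 °C in the dark. Cells pelleted at 400g, washed in PBS and analysed by flow cytometry. Viability % vs control; IC50 by linear regression of Kc values.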

Series [5] can be described thus: Selectivity index, ratio of IC50 for mouse J774.2 cells to IC50 for amastigote form of Leishmania braziliensis MHOM/BR/1975/M2904 infected in J774.2 cells. The format is toxicity, cell-based. The note with it: J774.2 cells, read-out: Ratio IC50. In outline: (§4)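 J774.2 macrophages in MEM + 2 mM glutamine + 20% inactivated FCS were infected with stationary-phase promastigotes (10:1) for 24 h at 37 °C, 5% CO2. After washing, compounds were added at […] for 72 h. Amastigote reduction was scored in methanol-fixed, Giemsa-stained preparations; IC50 by regression; triplicates. SI = J774.2 IC50 (72 h flow cytometry)/amastigote IC50; ratio is versus Glucantime SI.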

The subject of series [6] is Leishmania braziliensis. Put plainly: Antileishmanial activity against promastigote form of Leishmania braziliensis MHOM/BR/1975/M2904 assessed as empty cytoplasmic at IC25 concentration after 96 hrs by MET microscopic analysis. The class given is functional. The note with it: MHOM/BR/75/M2904. In outline:
(§5)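 Promastigotes at 5 × 10^5 cells/mL in MTL medium with compound at IC25 for 96 h. Ultrastructure examined by transmission electron microscopy against untreated control parasites.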

The test system of series [7] is Leishmania braziliensis. Put plainly: Antileishmanial activity against promastigote form of Leishmania braziliensis MHOM/BR/1975/M2904 assessed as change in alanine metabolite production at IC25 concentration after 96 hrs by H1-NMR analysis. The format is functional, MHOM/BR/75/M2904. In outline:
as §2

For series [8], the system named is Leishmania infantum. Put plainly: Antileishmanial activity against promastigote form of Leishmania infantum MCAN/ES/2001/UCM-10 after 72 hrs by haemocytometric analysis. The note with it: Leishmania infantum, MCAN/ES/2001/UCM-10, 72 h. The class given is functional, organism-based. In outline: as §1
Series [9] can be described thus: Ratio of compound selectivity index to glucantime selectivity index for axenic amastigote form of Leishmania braziliensis MHOM/BR/1975/M2904 over mouse J774.2 cells. The method, boiled down:
as §3

In series [10] the test system is Leishmania braziliensis. As to the kind of experiment: Antileishmanial activity against promastigote form of Leishmania braziliensis MHOM/BR/1975/M2904 assessed as change in acetate metabolite production at IC25 concentration after 96 hrs by H1-NMR analysis. The format is functional, MHOM/BR/75/M2904. In outline:
as §2

The nature of series [11]: Selectivity index, ratio of IC50 for mouse J774.2 cells to IC50 for promastigote form of Leishmania braziliensis MHOM/BR/1975/M2904. The class given is toxicity. The note with it: J774.2 cells, read-out: Ratio IC50.
Series [12] concerns Leishmania braziliensis. As to the kind of experiment: Antileishmanial activity against promastigote form of Leishmania braziliensis MHOM/BR/1975/M2904 assessed as cytoplasmic alterations at IC25 concentration after 96 hrs by MET microscopic analysis. The format is functional. The note with it: MHOM/BR/75/M2904. In outline: as §5
Series [13] in a line: Selectivity index, ratio of IC50 for mouse J774.2 cells to IC50 for amastigote form of Leishmania infantum MCAN/ES/2001/UCM-10 infected in J774.2 cells. The class given is toxicity, cell-based. The note with it: J774.2 cells, read-out: Ratio IC50. The method, boiled down:
as §4

For series [14], the system named is Leishmania infantum. As to the kind of experiment: Antileishmanial activity against promastigote form of Leishmania infantum MCAN/ES/2001/UCM-10 assessed as change in acetate metabolite production at IC25 concentration after 96 hrs by H1-NMR analysis. The format is functional. In outline: as §2
Series [15] concerns Leishmania infantum. As to the kind of experiment: Antileishmanial activity against promastigote form of Leishmania infantum MCAN/ES/2001/UCM-10 infected in J774.2 cells assessed as inhibition of infection in host cells at IC25 concentration incubated for 12 hrs followed by compound washout measured after 48 hrs by microscopic analysis. The class given is functional. In outline:
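J774.2 cells seeded at 1 × 10^4 cells/well on coverslips and cultured 2 days. Infected with promastigotes at 10:1 with drug at IC25 added immediately, for 12 h at 37 °C in 5% CO2. Parasites and drug washed out, then grown 10 days with washing and fresh medium every 48 h. On methanol-fixed, Giemsa-stained slides, % infected cells and amastigotes per infected cell scored from more than 200 host cells. Three determinations.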

Series [16] relates to Leishmania infantum. As to the kind of experiment: Antileishmanial activity against promastigote form of Leishmania infantum MCAN/ES/2001/UCM-10 assessed as change in succinate metabolite production at IC25 concentration after 96 hrs by H1-NMR analysis. The class given is functional. In outline: as §2
The subject of series [17] is Leishmania infantum. As to the kind of experiment: Antileishmanial activity against promastigote form of Leishmania infantum MCAN/ES/2001/UCM-10 assessed as change in lactate metabolite production at IC25 concentration after 96 hrs by H1-NMR analysis. The format is functional. The method, boiled down:
as §2

Series [18] relates to Leishmania infantum. As to the kind of experiment: Antileishmanial activity against promastigote form of Leishmania infantum MCAN/ES/2001/UCM-10 assessed as change in alanine metabolite production at IC25 concentration after 96 hrs by H1-NMR analysis. The format is functional. The method, boiled down:
as §2

For series [19], the system named is Leishmania infantum. Put plainly: Antileishmanial activity against promastigote form of Leishmania infantum MCAN/ES/2001/UCM-10 assessed as increase in glycosomes at IC25 concentration after 96 hrs by […] electron microscopic analysis relative to control. The class given is functional, organism-based. The method, boiled down: as §5

As for `Br.NCCN1CCNCc2cccc(n2)CNCC1`, the IC50 in the series with Leishmania braziliensis [1] is 10 µM; with Leishmania braziliensis [2], 11.8 µM; in the series on J774.2, 232 µM; with Leishmania infantum [8], 18.9 µM. Further, the figures for the Activity in the series on Leishmania braziliensis [3], in the series with Leishmania braziliensis [7] and in the series with Leishmania braziliensis [10] were 22%, 5% and 18%, respectively. Moreover, the figures for the Ratio in [4] and in series [9] were 16 and 29, respectively. The figures for the selectivity ratio in series [5], in series [11] and in series [13] were 23.2, 19.6 and 9, respectively. In addition, the outcome in the series on Leishmania braziliensis [6] and with Leishmania braziliensis [12] was Active.

Consider `Cl.c1cc2nc(c1)CNCCN(CCNCc1cccc3ccccc13)CCNC2`, for which the IC50 in the series on Leishmania braziliensis [1] is 16.6 µM; with Leishmania braziliensis [2], 12.3 µM; in the series with J774.2 it was 365 µM; with Leishmania infantum [8] it was 21.7 µM. Moreover, the Activity with Leishmania braziliensis [3] is reported as 2%; in the series on Leishmania infantum [14], -6%; with Leishmania braziliensis [7], 0%; in the series on Leishmania braziliensis [10], 8%; in the series with Leishmania infantum [16], -3%; in the series on Leishmania infantum [17] it was -44%. Further, in the series with Leishmania infantum [18], the Activity is reported as -18%. Besides, the figures for the Ratio in series [4] and in series [9] were 26 and 29, respectively. Also, the selectivity ratio came to 22 in series [5], 29.7 in [11] and 21 in series [13]. Moreover, the outcome in the series on Leishmania braziliensis [6], with Leishmania braziliensis [12] and with Leishmania infantum [19] was Active. Also, in the series with Leishmania infantum [15], the “inhibition (INH)” value amounted to 74%.

Take `Cl.c1ccc(CNCCN2CCNCc3cccc(n3)CNCC2)nc1`: the IC50 amounted to 10.4 µM in the series with Leishmania braziliensis [1], 11.3 µM in the series on Leishmania braziliensis [2], 254 µM in the series on J774.2 and 15.5 µM with Leishmania infantum [8]. Further, the Activity with Leishmania braziliensis [3] is listed as -78%; in the series on Leishmania infantum [14] it was -19%; in the series on Leishmania braziliensis [7], 8%; in the series with Leishmania braziliensis [10] it was -46%; in the series with Leishmania infantum [16] it was -59%; in the series with Leishmania infantum [17] it was 13%. The Activity with Leishmania infantum [18] was 12%. Also, the Ratio in series [4] worked out at 20; in [9], 32. Further, the selectivity ratio stood at 24.4 in series [5], 22.5 in series [11] and 13 in series [13]. The result in the series on Leishmania braziliensis [6], with Leishmania braziliensis [12] and in the series on Leishmania infantum [19] was Active. The “inhibition (INH)” value in the series on Leishmania infantum [15] was 77%.

As to `Cl.c1cncc(CNCCN2CCNCc3cccc(n3)CNCC2)c1`, the IC50 with Leishmania braziliensis [1] was determined as 10.3 µM; in the series on Leishmania braziliensis [2], 23 µM; in the series with J774.2, 468 µM; in the series on Leishmania infantum [8] it was 18.8 µM. The Activity in the series on Leishmania braziliensis [3] is on record as -47%; in the series with Leishmania infantum [14], 1%; with Leishmania braziliensis [7], 10%; with Leishmania braziliensis [10], -13%; in the series on Leishmania infantum [16] it was -36%; in the series on Leishmania infantum [17], -38%. Moreover, in the series with Leishmania infantum [18], the Activity is reported as -12%. In addition, the Ratio in [4] was found to be 59; in [9], 39. Also, the selectivity ratio in series [5] is 45.4; in series [11], 20.3; in series [13], 74.3. In addition, the outcome in the series on Leishmania braziliensis [6], in the series on Leishmania braziliensis [12] and in the series on Leishmania infantum [19] was Active. Moreover, the “inhibition (INH)” value in the series on Leishmania infantum [15] is listed as 84%.

Usually IC50 stands for the concentration that inhibits the measured activity by half. Read a low IC50 as higher potency.

The values are drawn from ChEMBL document CHEMBL2331406, “In vitro activity of scorpiand-like azamacrocycle derivatives in promastigotes and intracellular amastigotes of Leishmania infantum and Leishmania braziliensis” (Eur J Med Chem, 2013).
